{
  "source": "ChEMBL document CHEMBL3271971",
  "about": "“Antineoplastic and biochemical properties of arylsulfonylhydrazones of 2-formylpyridine N-oxide” (J Med Chem, 1976)",
  "key": {"[1]": {"test": "Antineoplastic activity against mouse S180A cells allografted in CD-1 mouse assessed as average survival at maximum effective dose administered qd for 6 days (reference value: 12.5 +/- 0.3 days)", "format": "functional", "summary_of_the_method": "(§1)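 Sarcoma 180 ascites cells were transplanted from a donor mouse bearing a 7-day tumour. Each agent was tested at 10–60 mg/kg/day, once daily for six consecutive days, starting 24 h after transplantation, in groups of 5–10 mice. Pooled untreated controls totalled 40 mice. Mice surviving beyond 50 days were counted as 50-day survivors, and body-weight change over therapy served as the toxicity index.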"}, "[2]": {"test": "Antineoplastic activity against mouse S180A cells allografted in CD-1 mouse assessed as maximum dose required for increase in mouse survival administered qd for 6 days", "format": "functional"}, "Mus musculus": {"test_system": "Mus musculus", "test": "Toxicity in CD-1 mouse allografted with mouse S180A cells assessed as change in body weight at maximum effective dose administered qd for 6 days (reference value: 23.2%)", "format": "organism-based", "details": "144 h"}, "[3]": {"test": "Antineoplastic activity against mouse S180A cells allografted in CD-1 mouse assessed as mouse survival at maximum effective dose administered qd for 6 days measured for 50 days relative to control", "format": "functional", "summary_of_the_method": "as §1"}, "[4]": {"test": "Antineoplastic activity against mouse S180A cells allografted in CD-1 mouse assessed as average survival at maximum effective dose administered qd for 6 days relative to control", "format": "functional", "summary_of_the_method": "as §1"}},
  "data": [
    {"compound": "O=S(=O)(N/N=C/c1cccc[n+]1[O-])c1ccccc1", "values": [
      {"measurement": "Survival", "setting": "[1]", "value": 42.4, "unit": "days"},
      {"measurement": "Activity", "setting": "[2]", "value": 40, "unit": "mg/kg"},
      {"measurement": "Activity", "setting": "Mus musculus", "value": -5.2, "unit": "%"},
      {"measurement": "Survival", "setting": "[3]", "value": 40, "unit": "%"},
      {"measurement": "T/C", "setting": "[4]", "value": 339, "unit": "%"}
    ]},
    {"compound": "Cc1ccc(S(=O)(=O)N/N=C/c2ccc[n+]([O-])c2)cc1", "values": [
      {"measurement": "Survival", "setting": "[1]", "value": 13.6, "unit": "days"},
      {"measurement": "Activity", "setting": "[2]", "value": 60, "unit": "mg/kg"},
      {"measurement": "Activity", "setting": "Mus musculus", "value": 0, "unit": "%"},
      {"measurement": "Survival", "setting": "[3]", "value": 0, "unit": "%"},
      {"measurement": "T/C", "setting": "[4]", "value": 109, "unit": "%"}
    ]},
    {"compound": "Cc1ccc(S(=O)(=O)N/N=C/c2cc[n+]([O-])cc2)cc1", "values": [
      {"measurement": "Survival", "setting": "[1]", "value": 15.4, "unit": "days"},
      {"measurement": "Activity", "setting": "[2]", "value": 60, "unit": "mg/kg"},
      {"measurement": "Activity", "setting": "Mus musculus", "value": 17.7, "unit": "%"},
      {"measurement": "Survival", "setting": "[3]", "value": 0, "unit": "%"},
      {"measurement": "T/C", "setting": "[4]", "value": 123, "unit": "%"}
    ]},
    {"compound": "CS(=O)(=O)N/N=C/c1cccc[n+]1[O-]", "values": [
      {"measurement": "Survival", "setting": "[1]", "value": 15.4, "unit": "days"},
      {"measurement": "Activity", "setting": "[2]", "value": 60, "unit": "mg/kg"},
      {"measurement": "Activity", "setting": "Mus musculus", "value": 20, "unit": "%"},
      {"measurement": "Survival", "setting": "[3]", "value": 0, "unit": "%"},
      {"measurement": "T/C", "setting": "[4]", "value": 123, "unit": "%"}
    ]},
    {"compound": "O=S(=O)(Cc1ccccc1)N/N=C/c1cccc[n+]1[O-]", "values": [
      {"measurement": "Survival", "setting": "[1]", "value": 35.2, "unit": "days"},
      {"measurement": "Activity", "setting": "[2]", "value": 40, "unit": "mg/kg"},
      {"measurement": "Activity", "setting": "Mus musculus", "value": -0.3, "unit": "%"},
      {"measurement": "Survival", "setting": "[3]", "value": 40, "unit": "%"},
      {"measurement": "T/C", "setting": "[4]", "value": 282, "unit": "%"}
    ]},
    {"compound": "Cc1ccc(C(=O)N/N=C/c2cccc[n+]2[O-])cc1", "values": [
      {"measurement": "Survival", "setting": "[1]", "value": 11.2, "unit": "days"},
      {"measurement": "Activity", "setting": "[2]", "value": 60, "unit": "mg/kg"},
      {"measurement": "Activity", "setting": "Mus musculus", "value": 10.2, "unit": "%"},
      {"measurement": "Survival", "setting": "[3]", "value": 0, "unit": "%"},
      {"measurement": "T/C", "setting": "[4]", "value": 90, "unit": "%"}
    ]},
    {"compound": "Cc1ccc(S(=O)(=O)N/N=C/c2ccccn2)cc1", "values": [
      {"measurement": "Survival", "setting": "[1]", "value": 15.4, "unit": "days"},
      {"measurement": "Activity", "setting": "[2]", "value": 10, "unit": "mg/kg"},
      {"measurement": "Activity", "setting": "Mus musculus", "value": 20.1, "unit": "%"},
      {"measurement": "Survival", "setting": "[3]", "value": 0, "unit": "%"},
      {"measurement": "T/C", "setting": "[4]", "value": 123, "unit": "%"}
    ]},
    {"compound": "Cc1ccc(S(=O)(=O)N/N=C/c2cccnc2)cc1", "values": [
      {"measurement": "Survival", "setting": "[1]", "value": 13.2, "unit": "days"},
      {"measurement": "Activity", "setting": "[2]", "value": 60, "unit": "mg/kg"},
      {"measurement": "Activity", "setting": "Mus musculus", "value": 12.6, "unit": "%"},
      {"measurement": "Survival", "setting": "[3]", "value": 0, "unit": "%"},
      {"measurement": "T/C", "setting": "[4]", "value": 106, "unit": "%"}
    ]},
    {"compound": "O=S(=O)(Cc1ccccc1)N/N=C/c1ccncc1", "values": [
      {"measurement": "Survival", "setting": "[1]", "value": 21.2, "unit": "days"},
      {"measurement": "Activity", "setting": "[2]", "value": 60, "unit": "mg/kg"},
      {"measurement": "Activity", "setting": "Mus musculus", "value": -3.3, "unit": "%"},
      {"measurement": "Survival", "setting": "[3]", "value": 0, "unit": "%"},
      {"measurement": "T/C", "setting": "[4]", "value": 169, "unit": "%"}
    ]},
    {"compound": "CS(=O)(=O)N/N=C/c1ccncc1", "values": [
      {"measurement": "Survival", "setting": "[1]", "value": 13.4, "unit": "days"},
      {"measurement": "Activity", "setting": "[2]", "value": 20, "unit": "mg/kg"},
      {"measurement": "Activity", "setting": "Mus musculus", "value": 18.6, "unit": "%"},
      {"measurement": "Survival", "setting": "[3]", "value": 0, "unit": "%"},
      {"measurement": "T/C", "setting": "[4]", "value": 107, "unit": "%"}
    ]},
    {"compound": "Cc1ccc(C(=O)N/N=C/c2ccccn2)cc1", "values": [
      {"measurement": "Survival", "setting": "[1]", "value": 11.8, "unit": "days"},
      {"measurement": "Activity", "setting": "[2]", "value": 60, "unit": "mg/kg"},
      {"measurement": "Activity", "setting": "Mus musculus", "value": 17.4, "unit": "%"},
      {"measurement": "Survival", "setting": "[3]", "value": 0, "unit": "%"},
      {"measurement": "T/C", "setting": "[4]", "value": 94, "unit": "%"}
    ]},
    {"compound": "Cc1ccc(S(=O)(=O)N/N=C/c2ccccc2[N+](=O)[O-])cc1", "values": [
      {"measurement": "Survival", "setting": "[1]", "value": 13.2, "unit": "days"},
      {"measurement": "Activity", "setting": "[2]", "value": 60, "unit": "mg/kg"},
      {"measurement": "Activity", "setting": "Mus musculus", "value": 2.1, "unit": "%"},
      {"measurement": "Survival", "setting": "[3]", "value": 0, "unit": "%"},
      {"measurement": "T/C", "setting": "[4]", "value": 105, "unit": "%"}
    ]},
    {"compound": "O=S(=O)(N/N=C/c1ccc2ccccc2[n+]1[O-])c1ccccc1", "values": [
      {"measurement": "Survival", "setting": "[1]", "value": 13.6, "unit": "days"},
      {"measurement": "Activity", "setting": "[2]", "value": 20, "unit": "mg/kg"},
      {"measurement": "Activity", "setting": "Mus musculus", "value": 2.6, "unit": "%"},
      {"measurement": "Survival", "setting": "[3]", "value": 0, "unit": "%"},
      {"measurement": "T/C", "setting": "[4]", "value": 109, "unit": "%"}
    ]},
    {"compound": "O=S(=O)(N/N=C/c1c2ccccc2cc[n+]1[O-])c1ccccc1", "values": [
      {"measurement": "Survival", "setting": "[1]", "value": 13.4, "unit": "days"},
      {"measurement": "Activity", "setting": "[2]", "value": 10, "unit": "mg/kg"},
      {"measurement": "Activity", "setting": "Mus musculus", "value": 1.6, "unit": "%"},
      {"measurement": "Survival", "setting": "[3]", "value": 0, "unit": "%"},
      {"measurement": "T/C", "setting": "[4]", "value": 107, "unit": "%"}
    ]},
    {"compound": "Cc1ccc(S(=O)(=O)N/N=C/c2ccncc2)cc1", "values": [
      {"measurement": "Survival", "setting": "[1]", "value": 28.2, "unit": "days"},
      {"measurement": "Activity", "setting": "[2]", "value": 60, "unit": "mg/kg"},
      {"measurement": "Activity", "setting": "Mus musculus", "value": -0.9, "unit": "%"},
      {"measurement": "Survival", "setting": "[3]", "value": 10, "unit": "%"},
      {"measurement": "T/C", "setting": "[4]", "value": 226, "unit": "%"}
    ]},
    {"compound": "Cc1ccc(S(=O)(=O)N/N=C/c2ccccc2)cc1", "values": [
      {"measurement": "Survival", "setting": "[1]", "value": 14.4, "unit": "days"},
      {"measurement": "Activity", "setting": "[2]", "value": 20, "unit": "mg/kg"},
      {"measurement": "Activity", "setting": "Mus musculus", "value": 15.1, "unit": "%"},
      {"measurement": "Survival", "setting": "[3]", "value": 0, "unit": "%"},
      {"measurement": "T/C", "setting": "[4]", "value": 115, "unit": "%"}
    ]}
  ]
}
